Assay outcomes: PubChem BioAssay, several laboratories
Shown are actives, neighbours in structure and some others; about 4.7% of the full set was active somewhere.
RGS4 block = RGS4 inhibitors, primary screen, cell-based, HEK293 M3R inducible RGS4, calcium flux; B-score at 10 µM; AID 463165, 2010; Fluo-4 calcium flux; stronger effect = higher value; triggered by carbachol at its EC20; 310,000 tested, 0.45% active;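 active = B-score, a plate-corrected calcium signal, over three deviations above library mean, with baseline fluorescence within five deviations of library mean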;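 also: RGS4 expression induced by doxycycline in cells with stable M3 receptor; B-score is computed from the integrated fluorescence ratio over baseline after carbachol; higher B-score means a larger calcium signal and so more RGS4 inhibition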
Target sequence (P49798 whole entry, looked up): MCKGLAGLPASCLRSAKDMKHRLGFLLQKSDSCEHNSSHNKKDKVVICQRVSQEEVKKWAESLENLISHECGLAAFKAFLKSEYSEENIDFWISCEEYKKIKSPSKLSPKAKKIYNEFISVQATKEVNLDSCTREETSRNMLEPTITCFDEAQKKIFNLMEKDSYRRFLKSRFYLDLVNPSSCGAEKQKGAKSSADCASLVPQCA
MrgX1 antag = antagonists of human MrgX1 receptor, primary screen, HEK293 cells, Fluo-4 calcium flux; B-score at 10 µM; 310,000 tested, 1.3% active; BAM8-22 antagonism; stronger effect = lower value; AID 588676, 2011;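 active = calcium-response B-score plate-corrected more than 3 library SD below zero, starting fluorescence within 5 deviations, no agonist response on first addition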;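 also: peak minus trough fluorescence over baseline after final BAM8-22 challenge near maximal dose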
Target sequence (Q96LB2 whole entry, looked up): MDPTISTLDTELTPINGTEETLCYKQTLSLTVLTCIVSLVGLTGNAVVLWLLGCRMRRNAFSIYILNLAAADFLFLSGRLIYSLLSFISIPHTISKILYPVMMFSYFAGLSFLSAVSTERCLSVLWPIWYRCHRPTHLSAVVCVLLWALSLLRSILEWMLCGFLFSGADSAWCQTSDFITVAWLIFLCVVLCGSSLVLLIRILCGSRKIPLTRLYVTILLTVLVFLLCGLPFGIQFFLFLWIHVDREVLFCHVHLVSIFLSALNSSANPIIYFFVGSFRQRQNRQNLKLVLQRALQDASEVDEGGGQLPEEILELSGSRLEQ
RGS4 act = RGS4 potentiators or activators, primary screen, cell-based, HEK293 M3R inducible RGS4, calcium flux | carbachol calcium flux Fluo4; stronger effect = lower value | B-score at 10 µM | 310,000 tested, 0.92% active | AID 463111, 2010;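 active = B-score of the integrated calcium signal more than 4 SD below the library mean, with starting fluorescence not abnormally high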;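 also: negative B-score means reduced calcium response which marks RGS4 activation or potentiation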
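Test system: HEK293 cells with stable M3R and inducible RGS4; also added: carbachol at ECmax as muscarinic agonist stimulus; schedule: dye loading 30 min 37 °C, buffer rest 30 min RT; technique: kinetic calcium fluorescence imaging with Fluo4-AM dye, 2 µM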
Cl transport mod = KCC2 cotransporter modulators, thallium flux, primary screen, cell-based, HEK293 KCC2, FluoZin-2 fluorescence, MLSMR; Solute carrier family 12 member 5 (Homo sapiens), Q9H2X9; KCC2 cells, thallium flux FluoZin-2 fluorescence; B-score of Tl+ flux slope (higher = more flux/activation; lower = inhibition) at 10 µM; 190,000 tested, 2.2% active; AID 1456, 2008;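 active = thallium flux slope and its plate-corrected score both differing from the plate sample mean at a set confidence after two filtering rounds, in either direction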;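 also: slope of fluorescence scaled to starting intensity during 10 to 20 s after thallium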
MrgX1 PAM = positive allosteric modulators of MrgX1, primary screen, HEK293 cells, Fluo-4 calcium flux. B-score at 10 µM. 310,000 tested, 0.63% active. FDSS; stronger effect = higher value. Mas-related G-protein coupled receptor member X1 (Homo sapiens), Q96LB2. AID 588675, 2011;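 active = plate-corrected calcium response at least 3 library SD above typical, normal starting fluorescence, not activating the receptor alone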;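 also: compound read alongside a low EC10 to EC30 dose of BAM8-22 agonist; peak minus trough fluorescence over baseline measured at the second addition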
MrgX1 ag = agonists of human MrgX1 receptor, primary screen, HEK293 cells, Fluo-4 calcium flux. Fluo-4 calcium fluorescence, agonist mode; stronger effect = higher value. B-score at 10 µM. 310,000 tested, 0.44% active;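 active = calcium response B-score plate-corrected fluorescence ratio at least 3 library SD, with starting fluorescence B-score inside 5 SD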
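Test system: HEK293 cells stably expressing human MrgX1 receptor; Input: fifteen thousand cells per well; Dosing: compound delivered in addition one of three; Schedule: overnight seeding, then 1 h dark dye loading; Technique: Fluo-4 NW calcium fluorescence; Measure: B-scored fluorescence response ratio; Controls: positive and negative controls per plate.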
KCC2 sec1 = KCC2 modulators in sodium-free buffer, confirmation, cell-based, HEK293 KCC2, thallium flux, secondary assay; shares compounds with Cl transport mod; FluoZin2 fluorescence; stronger effect = higher value; normalised thallium flux (F/F0 slope) at 10 µM; 3,700 tested, 15% active; AID 1713, 2009;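 active = thallium flux slope above the same plate's solvent-only control mean plus 3 SD; inconclusive = the two replicate wells disagree; inactive = no significant difference from solvent-only control wells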
KCC2 bumet counter = thallium flux persisting under bumetanide in KCC2 cells, confirmation, counter-screen for KCC2 modulator project, cell-based, HEK293 KCC2, FluoZin2, secondary assay 3; shares compounds with Cl transport mod; AID 1714, 2009; HEK293-KCC2 + bumetanide/ouabain; stronger effect = higher value; normalized thallium flux at 10 µM; 3,700 tested, 49% active;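 active = thallium entry rate above the same plate's blocked-transporter control wells by more than 3 SD; inconclusive = the two repeat wells disagree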;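 also: raw slope of fluorescence over initial fluorescence between 10 and 20 s after thallium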
KCC2 secondary2 = KCC2 modulators without ouabain present, confirmation, cell-based, HEK293 KCC2, thallium flux, FluoZin2, secondary assay 2; thallium flux FluoZin2 fluorescence; actives lie on both sides; F/F0 rise rate, 10–20 s post-thallium; normalized thallium flux at 10 µM; 3,700 tested, 23% active; shares compounds with Cl transport mod;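 active = thallium flux slope more than 3 SD above or below the plate's solvent-only control mean, mostly below; inconclusive = the two repeat wells disagreed; inactive = no significant shift from solvent-only controls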;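 also: raw slope with 0.1% DMSO as baseline and bumetanide as block control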
HEK counter1 = thallium flux modulation in parental HEK cells, confirmation, counter-screen for KCC2 modulator project, cell-based, counterscreen 1 | shares compounds with Cl transport mod | HEK293 parental cells, thallium flux FluoZin2, ouabain; baseline-ratio fluorescence slope, 10–20 s after thallium | thallium flux rate (normalised fluorescence) at 10 µM | 3,700 tested, 46% active | AID 1716, 2009;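 active = thallium flux rate significantly above the same plate's solvent-only control wells, beyond their mean plus 3 SD; inconclusive = the two replicate wells gave conflicting results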
KCC2 ouabain = KCC2 inhibitors and activators, ouabain retest, confirmation, HEK-KCC2 cells; raw Tl+ flux slope (below DMSO = inhibition, above = activation) at 10 µM; HEK293-KCC2, thallium flux FluoZin2 fluorescence; bidirectional: low = inhibitor, high = activator; AID 1717, 2009; shares compounds with Cl transport mod; 3,700 tested, 48% active;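 active = thallium flux slope beyond 3 SD from same-plate DMSO control mean in most replicates, usually higher, sometimes lower; inconclusive = repeat tests gave conflicting results; inactive = no significant difference from controls in most replicates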;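 also: slope of initial-normalized fluorescence between seconds 10 and 20 after thallium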
HEK293 Tl flux2 = native HEK Tl+ uptake effects, second counter-screen – HEK cells, counterscreen 2, counter-screen for KCC2 modulator project, confirmation; shares compounds with Cl transport mod; HEK293 parental, thallium flux FluoZin-2 fluorescence slope; thallium flux slope at 10 µM; 3,700 tested, 33% active; AID 1718, 2009;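 active = thallium flux slope above the same plate's solvent-control mean plus 3 SD in both duplicate wells; inconclusive = duplicate wells that disagreed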;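 also: run without ouabain in cells lacking the KCC2 cotransporter; slope of fluorescence scaled to its starting value between 10 and 20 s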
* = called active by the depositor.

Nc1c(C(=O)N/N=C/c2cccnc2)oc2nc(-c3ccco3)cc(-c3ccco3)c12 was read as RGS4 block inactive, MrgX1 antag inactive, RGS4 act inactive, Cl transport mod 0.42, MrgX1 PAM inactive and MrgX1 ag inactive.
`Clc1cccc(CN2CCSCC2)c1Cl` gave RGS4 block inactive, MrgX1 antag inactive, RGS4 act inactive, MrgX1 PAM inactive and MrgX1 ag inactive.
Oc1ccccc1N1CCN(c2ncnc3scc(-c4ccc(F)cc4)c23)CC1 was read as RGS4 block inactive, MrgX1 antag inactive, RGS4 act inactive, MrgX1 PAM inactive and MrgX1 ag inactive.
For CCOc1ccc(C(C(=O)NC2CCCC2)N(CCCO)C(=O)c2ccc(-c3ccccc3)[nH]2)cc1 (configuration not stated) the results were RGS4 block inactive, MrgX1 antag inactive, RGS4 act inactive, Cl transport mod -5.7*, MrgX1 PAM inactive, MrgX1 ag inactive, KCC2 sec1 0.0087, KCC2 bumet counter 0.0053, KCC2 secondary2 inconclusive, HEK counter1 0.0038, KCC2 ouabain 0.017* and HEK293 Tl flux2 0.011.
O=C(Nc1ccc(-c2cscn2)cc1)C1CCCN(Cc2ccccc2)C1 (configuration not stated) was read as RGS4 block inactive, MrgX1 antag inactive, RGS4 act inactive, MrgX1 PAM inactive and MrgX1 ag inactive.
S=c1[nH]nc(CNc2cccc(Cl)c2)o1 was read as RGS4 block inactive, MrgX1 antag inactive, RGS4 act inactive, Cl transport mod -5.2*, MrgX1 PAM inactive, MrgX1 ag inactive, KCC2 sec1 0.0069, KCC2 bumet counter inconclusive, KCC2 secondary2 0.025*, HEK counter1 0.0077, KCC2 ouabain 0.014* and HEK293 Tl flux2 0.01.
